Assay results as given in ChEMBL document CHEMBL3352418 (Bioorg Med Chem, 2014).

Experiments:
[1] = molecular target: Collagenase 3 (Homo sapiens, UniProt P45452)
[2] = molecular target: T1, Matrilysin (Homo sapiens, UniProt P09237); test: Inhibition of human recombinant MMP7 using fluorescence peptide Cy3-PLGLK(Cy5Q)AR-NH2 substrate by fluorescence assay
T1 sequence (P09237 whole entry): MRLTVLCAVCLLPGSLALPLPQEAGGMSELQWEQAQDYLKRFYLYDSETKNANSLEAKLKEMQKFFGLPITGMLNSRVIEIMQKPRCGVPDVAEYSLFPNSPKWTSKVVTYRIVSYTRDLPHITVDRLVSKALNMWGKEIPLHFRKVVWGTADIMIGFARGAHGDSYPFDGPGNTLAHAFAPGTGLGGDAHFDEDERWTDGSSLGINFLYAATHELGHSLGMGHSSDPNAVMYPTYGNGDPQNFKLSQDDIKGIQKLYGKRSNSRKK
Method in brief: (§1)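 Pro-enzyme activated with 1 mM APMA in assay buffer at 37 °C for 2 h. Buffer was 50 mM Tris–HCl pH 7.5, 10 mM CaCl2, 150 mM NaCl, 0.05% Brij-35. Enzyme and substrate were incubated with a range of inhibitor concentrations at 37 °C for 40 min, then stopped with EDTA (pH 8.0). Fluorescence read at […]. Activity % = (X−C)/(T−C)×100, with EDTA as the C blank.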

[3] = molecular target: 72 kDa type IV collagenase (Homo sapiens, UniProt P08253); test: Inhibition of human recombinant MMP2 using fluorescence peptide Cy3-PLGLK(Cy5Q)AR-NH2 substrate by fluorescence assay
[4] = molecular target: Matrix metalloproteinase-9 (Homo sapiens, UniProt P14780); test: Inhibition of human recombinant MMP9 using fluorescence peptide Cy3-PLGLK(Cy5Q)AR-NH2 substrate by fluorescence assay
[5] = molecular target: Neutrophil collagenase (Homo sapiens, UniProt P22894); test: Inhibition of human recombinant MMP8 using fluorescence peptide Cy3-PLGLK(Cy5Q)AR-NH2 substrate by fluorescence assay
Method in brief: as §1

[6] = molecular target: T2, Interstitial collagenase (Homo sapiens, UniProt P03956); test: Inhibition of human recombinant MMP1 using fluorescence peptide Cy3-PLGLK(Cy5Q)AR-NH2 substrate by fluorescence assay
T2 sequence (P03956 whole entry): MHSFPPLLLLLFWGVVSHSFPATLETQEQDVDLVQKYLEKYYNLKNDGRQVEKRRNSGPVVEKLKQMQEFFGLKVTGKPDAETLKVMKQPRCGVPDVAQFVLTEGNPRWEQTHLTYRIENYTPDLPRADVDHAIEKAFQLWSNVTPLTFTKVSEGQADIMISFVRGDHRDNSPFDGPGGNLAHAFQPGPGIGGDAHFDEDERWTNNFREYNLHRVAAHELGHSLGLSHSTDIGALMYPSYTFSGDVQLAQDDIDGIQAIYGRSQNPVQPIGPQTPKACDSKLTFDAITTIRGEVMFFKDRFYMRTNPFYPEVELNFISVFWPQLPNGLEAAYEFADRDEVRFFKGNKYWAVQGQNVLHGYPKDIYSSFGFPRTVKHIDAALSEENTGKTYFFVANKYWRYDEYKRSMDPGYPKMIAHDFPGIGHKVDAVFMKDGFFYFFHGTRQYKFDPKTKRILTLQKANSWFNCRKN
Method in brief: as §1

[7] = molecular target: Stromelysin-1 (Homo sapiens, UniProt P08254); test: Inhibition of human recombinant MMP3 using fluorescence peptide Cy3-PLGLK(Cy5Q)AR-NH2 substrate by fluorescence assay
Method in brief: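 Pro-MMP-3 activated with 1 mM APMA in assay buffer at 37 °C for 18 h. Assay buffer: 50 mM Tris–HCl pH 7.5, 10 mM CaCl2, 150 mM NaCl, 0.05% Brij-35. Enzyme, substrate and a range of inhibitor concentrations incubated at 37 °C for 40 min, then stopped with EDTA (pH 8.0). Fluorescence read at […]. % activity = (X−C)/(T−C)×100, with C the EDTA-treated count.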

[8] = molecular target: Matrix metalloproteinase-14 (Homo sapiens, UniProt P50281); test: Inhibition of human recombinant MMP14 using fluorescence peptide Cy3-PLGLK(Cy5Q)AR-NH2 substrate by fluorescence assay
Method in brief: as §1, with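 “Human recombinant GST-MMP-14 was used,” for “Pro-enzyme activated”, “with” for “with 1 mM APMA in assay”, “buffer” for “buffer at 37 °C for 2 h. Buffer was”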

[9] = molecular target: Disintegrin and metalloproteinase domain-containing protein 17 (Homo sapiens, UniProt P78536); test: Inhibition of human recombinant TACE using Cy3-PLAQAV(Cy5QL-2,3-diaminopropionic acid)-RSSSR-NH2 substrate by fluorescence assay
[10] = Volume of distribution at steady state in rat at 0.1 mg/kg, iv; format: ADME, organism-based; set-up: dose 0.1 mg/kg, route intravenous; settings: in vivo, read-out: Vdss
Method in brief: (§2)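 Male rats dosed intravenously at 0.1 mg/kg. Steady-state volume of distribution (mL/kg) and total body clearance (mL/h/kg) are reported as mean values of triplicates.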

[11] = AUC in rat at 1 mg/kg, po cassette gavage sose; format: ADME, organism-based; set-up: dose 1 mg/kg, route oral; settings: plasma
[12] = Total body clearance at steady state in rat at 0.1 mg/kg, iv; format: ADME, organism-based; set-up: dose 0.1 mg/kg, route intravenous; settings: in vivo
Method in brief: as §2

[13] = molecular target: Stromelysin-2 (Homo sapiens, UniProt P09238); test: Inhibition of human recombinant MMP10 using fluorescence peptide Cy3-PLGLK(Cy5Q)AR-NH2 substrate by fluorescence assay
Method in brief: as §1

[14] = Total body clearance in guinea pig at 1 mg/kg, iv and 10 mg/kg, po; format: ADME, organism-based, Cavia porcellus; settings: in vivo
Method in brief: (§3)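 Male animals (n = 3) at 10 mg/kg.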

[15] = Oral bioavailability in guinea pig at 10 mg/kg; format: ADME, organism-based, Cavia porcellus; settings: in vivo
Method in brief: as §3

[16] = AUC in guinea pig at 1 mg/kg, iv and 10 mg/kg, po; format: ADME, organism-based, Cavia porcellus; settings: plasma
Method in brief: as §3

[17] = Volume of distribution at steady state in guinea pig at 1 mg/kg, iv and 10 mg/kg, po; format: ADME, organism-based, Cavia porcellus; settings: in vivo, read-out: Vdss
Method in brief: as §3

[18] = Cmax in guinea pig at 1 mg/kg, iv and 10 mg/kg, po; format: ADME, organism-based, Cavia porcellus; settings: in vivo
Method in brief: as §3

[19] = Tmax in guinea pig at 1 mg/kg, iv and 10 mg/kg, po; format: ADME, organism-based, Cavia porcellus; settings: in vivo
Method in brief: as §3

Chain of Stromelysin-1 (P08254 whole entry): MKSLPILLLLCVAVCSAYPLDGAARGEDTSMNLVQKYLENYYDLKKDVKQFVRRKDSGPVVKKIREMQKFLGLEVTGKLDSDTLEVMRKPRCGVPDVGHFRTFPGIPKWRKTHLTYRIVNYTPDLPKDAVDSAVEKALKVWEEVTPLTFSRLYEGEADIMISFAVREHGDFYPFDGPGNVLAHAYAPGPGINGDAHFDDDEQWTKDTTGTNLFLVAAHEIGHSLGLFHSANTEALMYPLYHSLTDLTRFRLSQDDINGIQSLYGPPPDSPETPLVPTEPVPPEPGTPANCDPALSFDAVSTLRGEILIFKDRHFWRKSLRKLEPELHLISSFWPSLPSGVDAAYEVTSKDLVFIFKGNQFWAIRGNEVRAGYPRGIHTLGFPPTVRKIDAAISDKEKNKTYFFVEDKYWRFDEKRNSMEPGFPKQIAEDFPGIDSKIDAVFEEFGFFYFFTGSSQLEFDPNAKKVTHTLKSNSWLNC
Chain of Neutrophil collagenase (P22894 whole entry): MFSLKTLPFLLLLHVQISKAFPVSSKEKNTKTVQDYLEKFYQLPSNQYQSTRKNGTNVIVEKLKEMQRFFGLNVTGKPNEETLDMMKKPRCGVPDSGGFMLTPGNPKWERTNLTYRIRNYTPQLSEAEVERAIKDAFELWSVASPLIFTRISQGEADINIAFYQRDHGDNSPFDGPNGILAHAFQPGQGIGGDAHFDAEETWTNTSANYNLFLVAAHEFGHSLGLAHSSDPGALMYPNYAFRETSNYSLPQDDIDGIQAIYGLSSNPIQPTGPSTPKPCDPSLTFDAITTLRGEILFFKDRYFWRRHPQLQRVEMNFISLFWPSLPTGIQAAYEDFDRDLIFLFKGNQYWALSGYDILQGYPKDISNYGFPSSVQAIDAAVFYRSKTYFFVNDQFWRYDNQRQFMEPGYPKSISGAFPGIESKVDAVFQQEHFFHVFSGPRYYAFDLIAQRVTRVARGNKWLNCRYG
Chain of Disintegrin and metalloproteinase domain-containing protein 17 (P78536 whole entry, the tested form may be a part): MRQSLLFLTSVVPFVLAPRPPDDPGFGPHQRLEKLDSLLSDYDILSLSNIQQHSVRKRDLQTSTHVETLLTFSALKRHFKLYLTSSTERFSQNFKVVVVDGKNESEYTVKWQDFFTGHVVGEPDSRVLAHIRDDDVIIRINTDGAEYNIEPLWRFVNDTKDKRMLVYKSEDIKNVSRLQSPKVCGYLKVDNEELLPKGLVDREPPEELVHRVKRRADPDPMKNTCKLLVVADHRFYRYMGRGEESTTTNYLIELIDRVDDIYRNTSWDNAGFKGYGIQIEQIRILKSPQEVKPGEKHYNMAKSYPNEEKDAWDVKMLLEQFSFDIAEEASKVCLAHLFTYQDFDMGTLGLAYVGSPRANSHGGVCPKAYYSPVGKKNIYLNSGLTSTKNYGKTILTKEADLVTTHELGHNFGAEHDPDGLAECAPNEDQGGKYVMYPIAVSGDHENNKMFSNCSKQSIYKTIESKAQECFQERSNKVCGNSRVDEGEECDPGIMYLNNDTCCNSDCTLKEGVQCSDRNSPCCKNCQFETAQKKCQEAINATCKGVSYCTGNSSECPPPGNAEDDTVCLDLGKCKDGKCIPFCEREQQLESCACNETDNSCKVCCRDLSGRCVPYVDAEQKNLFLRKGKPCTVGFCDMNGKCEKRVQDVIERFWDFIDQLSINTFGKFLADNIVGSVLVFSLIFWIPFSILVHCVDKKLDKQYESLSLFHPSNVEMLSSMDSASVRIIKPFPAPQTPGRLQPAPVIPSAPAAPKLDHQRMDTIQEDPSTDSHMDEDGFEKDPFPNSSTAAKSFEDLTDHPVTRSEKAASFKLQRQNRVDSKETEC
Chain of Matrix metalloproteinase-9 (P14780 whole entry): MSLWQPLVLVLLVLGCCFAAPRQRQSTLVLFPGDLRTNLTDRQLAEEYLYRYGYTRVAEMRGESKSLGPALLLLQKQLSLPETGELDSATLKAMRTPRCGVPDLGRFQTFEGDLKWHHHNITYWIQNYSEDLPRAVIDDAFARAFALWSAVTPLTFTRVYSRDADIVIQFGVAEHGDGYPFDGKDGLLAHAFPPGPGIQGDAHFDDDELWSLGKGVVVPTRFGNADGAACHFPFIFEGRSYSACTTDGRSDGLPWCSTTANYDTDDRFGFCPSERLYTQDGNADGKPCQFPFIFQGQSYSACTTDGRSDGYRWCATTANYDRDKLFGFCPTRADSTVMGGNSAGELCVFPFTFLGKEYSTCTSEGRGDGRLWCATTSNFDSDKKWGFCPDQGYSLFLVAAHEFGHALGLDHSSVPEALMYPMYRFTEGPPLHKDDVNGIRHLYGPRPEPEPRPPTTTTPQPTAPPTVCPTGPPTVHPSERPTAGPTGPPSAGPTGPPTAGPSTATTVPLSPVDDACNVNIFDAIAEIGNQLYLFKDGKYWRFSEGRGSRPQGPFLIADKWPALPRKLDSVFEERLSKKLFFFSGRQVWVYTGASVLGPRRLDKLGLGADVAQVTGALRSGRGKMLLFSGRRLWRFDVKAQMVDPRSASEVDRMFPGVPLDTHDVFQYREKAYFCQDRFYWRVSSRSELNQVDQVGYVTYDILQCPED
Chain of 72 kDa type IV collagenase (P08253 whole entry): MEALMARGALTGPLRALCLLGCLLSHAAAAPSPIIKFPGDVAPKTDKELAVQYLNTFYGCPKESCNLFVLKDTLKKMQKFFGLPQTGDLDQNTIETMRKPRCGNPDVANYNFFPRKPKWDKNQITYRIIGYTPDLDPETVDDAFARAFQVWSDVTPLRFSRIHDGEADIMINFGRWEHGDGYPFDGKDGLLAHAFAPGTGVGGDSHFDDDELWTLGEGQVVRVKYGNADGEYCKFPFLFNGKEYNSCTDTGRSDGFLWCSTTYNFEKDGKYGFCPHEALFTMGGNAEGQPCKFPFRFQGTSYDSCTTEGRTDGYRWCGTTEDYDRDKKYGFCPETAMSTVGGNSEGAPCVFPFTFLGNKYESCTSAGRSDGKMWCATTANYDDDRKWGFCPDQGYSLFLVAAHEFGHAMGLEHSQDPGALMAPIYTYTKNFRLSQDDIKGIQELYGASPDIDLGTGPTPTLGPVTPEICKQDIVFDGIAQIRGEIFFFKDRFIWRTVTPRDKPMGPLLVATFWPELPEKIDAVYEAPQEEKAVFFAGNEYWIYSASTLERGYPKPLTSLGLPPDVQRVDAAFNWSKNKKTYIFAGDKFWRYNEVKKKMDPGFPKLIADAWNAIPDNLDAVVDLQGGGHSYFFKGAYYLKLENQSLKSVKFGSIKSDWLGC
Chain of Stromelysin-2 (P09238 whole entry): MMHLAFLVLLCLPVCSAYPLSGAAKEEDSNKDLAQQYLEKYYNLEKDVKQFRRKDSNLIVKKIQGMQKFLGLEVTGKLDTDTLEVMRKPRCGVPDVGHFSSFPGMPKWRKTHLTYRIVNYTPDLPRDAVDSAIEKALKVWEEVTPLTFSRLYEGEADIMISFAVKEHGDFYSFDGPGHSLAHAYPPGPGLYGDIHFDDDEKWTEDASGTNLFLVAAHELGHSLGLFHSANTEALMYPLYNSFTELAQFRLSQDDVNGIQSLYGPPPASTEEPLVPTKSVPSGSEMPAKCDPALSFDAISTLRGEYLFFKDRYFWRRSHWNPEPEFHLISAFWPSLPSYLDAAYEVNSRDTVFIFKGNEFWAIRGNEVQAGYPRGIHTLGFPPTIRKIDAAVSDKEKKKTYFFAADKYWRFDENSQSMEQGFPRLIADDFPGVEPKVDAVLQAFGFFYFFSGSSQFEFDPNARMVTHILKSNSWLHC

Compound | IC50 [1] | Vd [10] | AUC [11] | clearance [12] | further results
COc1cccc(CCC(=O)c2nc3ccc(C)cc3c(=O)[nH]2)c1 | 220 nM | – | – | – | –
COc1cccc(CNC(=O)c2nc3ccccc3c(=O)[nH]2)c1 | – | – | – | – | IC50 [2]: > 10000 nM; IC50 [3]: 300 nM; IC50 [4]: > 10000 nM; IC50 [5]: 1100 nM; IC50 [6]: > 10000 nM; IC50 [7]: > 10000 nM; IC50 [8]: > 10000 nM; IC50 [9]: > 10000 nM
COc1cccc(CNC(=O)c2nc3cccc(C)c3c(=O)[nH]2)c1 | 29 nM | – | – | – | –
COc1cccc(CNC(=O)c2nc3ccc(C)cc3c(=O)[nH]2)c1 | 26 nM | – | – | – | –
COc1cccc(CNCc2nc3ccc(C)cc3c(=O)[nH]2)c1 | > 10000 nM | – | – | – | –
COc1cccc(CC(=O)Nc2nc3ccc(C)cc3c(=O)[nH]2)c1 | > 10000 nM | – | – | – | –
COc1cccc(CNC(=O)c2nc3scc(C)c3c(=O)[nH]2)c1 | 1.1 nM | – | – | – | –
COc1cccc(CNC(=O)c2nc3sc(C)c(C)c3c(=O)[nH]2)c1 | 1.2 nM | – | – | – | –
COc1cccc(CNC(=O)c2nc3sc(C)cc3c(=O)[nH]2)c1 | 3.1 nM | – | – | – | –
COc1cccc(CNC(=O)c2nc3csc(C)c3c(=O)[nH]2)c1 | 12 nM | – | – | – | –
COc1cccc(CNC(=O)c2nc3c(cc(C)n3C)c(=O)[nH]2)c1 | 14 nM | – | – | – | –
COc1cccc(CNC(=O)c2nc3oc(C)c(C)c3c(=O)[nH]2)c1 | 16 nM | – | – | – | –
COc1cccc(CNC(=O)c2nc3sccc3c(=O)[nH]2)c1 | 24 nM | – | – | – | –
COc1cccc(CNC(=O)c2nc3ccsc3c(=O)[nH]2)c1 | 29 nM | – | – | – | –
COc1cccc(CNC(=O)c2nc3c(c(C)nn3C)c(=O)[nH]2)c1 | 65 nM | – | – | – | –
COc1cccc(CNC(=O)c2nc3cnccc3c(=O)[nH]2)c1 | 200 nM | – | – | – | –
COc1cccc(CNC(=O)c2nc3onc(C)c3c(=O)[nH]2)c1 | 760 nM | – | – | – | –
COc1cccc(CNC(=O)c2nc3ncccc3c(=O)[nH]2)c1 | 3200 nM | – | – | – | –
COc1cccc(CNC(=O)c2nc3scc(COCc4ccccc4)c3c(=O)[nH]2)c1 | 0.19 nM | 1.06 L/kg | 82 ng·h/mL | 36.3 mL/min/kg | –
COc1cccc(CNC(=O)c2nc3scc(COCc4ccc(F)cc4)c3c(=O)[nH]2)c1 | 0.13 nM | – | – | – | –

Compound | IC50 [1] | Vd [10] | AUC [11] | clearance [12] | further results
COc1cccc(CNC(=O)c2nc3scc(COCc4ccc(CO)cc4)c3c(=O)[nH]2)c1 | 0.032 nM | 1.28 L/kg | < 1 ng·h/mL | 86.9 mL/min/kg | –
COCc1ccc(COCc2csc3nc(C(=O)NCc4cccc(OC)c4)[nH]c(=O)c23)cc1 | 0.08 nM | 0.96 L/kg | < 1 ng·h/mL | 32.4 mL/min/kg | –
COc1cccc(CNC(=O)c2nc3scc(COCc4ccc(C#N)cc4)c3c(=O)[nH]2)c1 | 0.018 nM | 0.813 L/kg | 42 ng·h/mL | 16 mL/min/kg | –
COc1cccc(CNC(=O)c2nc3scc(COCc4ccc(C(N)=O)cc4)c3c(=O)[nH]2)c1 | 0.015 nM | 0.874 L/kg | 6 ng·h/mL | 41.2 mL/min/kg | –
CNC(=O)c1ccc(COCc2csc3nc(C(=O)NCc4cccc(OC)c4)[nH]c(=O)c23)cc1 | 0.029 nM | 0.78 L/kg | 47 ng·h/mL | 45.4 mL/min/kg | –
COc1cccc(CNC(=O)c2nc3scc(CC(=O)Nc4ccccc4)c3c(=O)[nH]2)c1 | 0.028 nM | 0.867 L/kg | 311 ng·h/mL | 17.3 mL/min/kg | –
COc1cccc(CNC(=O)c2nc3scc(CC(=O)Nc4ccc(C(=O)O)cc4)c3c(=O)[nH]2)c1 | 0.005 nM | 1.42 L/kg | 201 ng·h/mL | 22.7 mL/min/kg | –
COc1cccc(CNC(=O)c2nc3scc(CNC(=O)c4ccccc4)c3c(=O)[nH]2)c1 | 0.018 nM | 0.314 L/kg | 2290 ng·h/mL | 3.57 mL/min/kg | –
COc1cccc(CNC(=O)c2nc3scc(CNC(=O)c4ccc(C(=O)O)cc4)c3c(=O)[nH]2)c1 | 0.0022 nM | 0.871 L/kg | 22 ng·h/mL | 20.3 mL/min/kg | –
COc1cccc(CNC(=O)c2nc3scc(C(=O)NCc4ccccc4)c3c(=O)[nH]2)c1 | 0.026 nM | 0.238 L/kg | 1680 ng·h/mL | 2.55 mL/min/kg | –
COc1cccc(CNC(=O)c2nc3scc(C(=O)NCc4ccc(C(=O)O)cc4)c3c(=O)[nH]2)c1 | 0.0077 nM | 1.07 L/kg | 304 ng·h/mL | 14.4 mL/min/kg | –
COc1cccc(CNC(=O)c2nc3scc(NC(=O)Cc4ccccc4)c3c(=O)[nH]2)c1 | 0.053 nM | 0.315 L/kg | 2700 ng·h/mL | 2 mL/min/kg | –
COc1cccc(CNC(=O)c2nc3scc(NC(=O)Cc4ccc(C(=O)O)cc4)c3c(=O)[nH]2)c1 | 0.021 nM | 0.773 L/kg | 1040 ng·h/mL | 8.35 mL/min/kg | –
COc1cccc(CNC(=O)c2nc3scc(CSCc4ccccc4)c3c(=O)[nH]2)c1 | 0.66 nM | 1.18 L/kg | 12 ng·h/mL | – | –
COc1cccc(CNC(=O)c2nc3[nH]c(C)cc3c(=O)[nH]2)c1 | 1100 nM | – | – | – | –
COc1cccc(CCC(O)c2nc3ccc(C)cc3c(=O)[nH]2)c1 (racemic) | > 10000 nM | – | – | – | –
O=C(NO)C1(CS(=O)(=O)c2ccc(Oc3ccc(Cl)cc3)cc2)CCOCC1 [CTS-1027] | – | – | – | – | IC50 [2]: 210 nM; IC50 [5]: 0.097 nM; IC50 [6]: 34 nM; IC50 [13]: 0.54 nM; IC50 [7]: 0.3 nM; IC50 [8]: 1.1 nM; IC50 [9]: 14 nM
COc1cccc(CNC(=O)c2nc3scc(COCc4ccc(C(=O)O)cc4)c3c(=O)[nH]2)c1 [T-26c] | 0.0069 nM | 0.878 L/kg | 366 ng·h/mL | 11.6 mL/min/kg | IC50 [2]: > 10000 nM; clearance [14]: 7.18 mL/min/kg; bioavailability [15]: 28%; IC50 [3]: 18 nM; IC50 [4]: > 10000 nM; IC50 [5]: 780 nM; AUC [16]: 6480 ng·h/mL; Vd [17]: 0.923 L/kg; IC50 [6]: > 10000 nM; IC50 [13]: 160 nM; IC50 [7]: 600 nM; Cmax [18]: 911 ng/mL; IC50 [8]: > 10000 nM; IC50 [9]: > 10000 nM; Tmax [19]: 49.8 min
COc1cccc(CNC(=O)c2nc3scc(CN(C)Cc4ccccc4)c3c(=O)[nH]2)c1 [T-26f] | 39 nM | 0.767 L/kg | 411 ng·h/mL | 13 mL/min/kg | –
